Experimental data of several laboratories.
Compare with care: the assays were run in different laboratories.
DRD1: D(1A) dopamine receptor (DRD1, Homo sapiens, UniProt P21728)
BCHE: Cholinesterase (BCHE, Equus caballus, UniProt P81908)
Sterol carrier protein 2: Sterol carrier protein 2 (Aedes aegypti, UniProt Q86PR3)

CN(C)C(=O)COC(=O)c1cc(-c2ccc([C@H]3C[C@H]4C[C@@H]3CN4)cc2)c2ccc(-c3ccc(C(F)(F)F)cc3)cc2c1  Ki (DRD1; cell-free assay; radioligand): 1.4 to 2.2 µM
O=S(=O)(O)c1ccc(-c2c3nc(c(-c4ccc(S(=O)(=O)O)cc4)c4ccc([nH]4)c(-c4ccc(S(=O)(=O)O)cc4)c4nc(c(-c5ccc(S(=O)(=O)O)cc5)c5ccc2[nH]5)C=C4)C=C3)cc1  Kd (Galectin-7 (LGALS7, Homo sapiens, UniProt P47929); binding): 9.5 µM
N[C@H]1C[C@@H](CO)[C@H](c2ccc(-c3cc(C(=O)O)cc4cc(-c5ccc(C(F)(F)F)cc5)ccc34)cc2)C1  Ki (DRD1; cell-free assay; radioligand): 1.4 to 2.2 µM
CC=C1[C@H]2C=C(C)C[C@]1(N(C)C)c1ccc(=O)[nH]c1C2  IC50 (BCHE; enzyme activity; inhibitor; Ellman): 224 µM
O=c1c(O)c(-c2ccc(O[C@@H]3O[C@H](CO)[C@@H](O)[C@H](O)[C@H]3O)c(O)c2)oc2cc(O)cc(O)c12  Ki (BCHE; enzyme activity; inhibitor): 0.0281 µM
CC=C1[C@H]2C=C(C)C[C@]1(N(C)C)c1ccc(OC)nc1C2  IC50 (BCHE; enzyme activity; inhibitor; Ellman): 1350 µM
C[C@H]1c2c[nH]c3cccc(c23)S[C@H]1C(=O)O  Kd (trpS (Geobacillus stearothermophilus, UniProt P00953); binding; ITC): 3.1 µM
O=c1c(O)c(-c2ccc(O)c(O)c2)oc2cc(O)cc(O)c12  EC50 (Sterol carrier protein 2; ligand displacement): 18.4 µM
CNC[C@H](O)c1cccc(O)c1  EC50 (DRD1; cAMP; agonist; TR-FRET): 2.8 µM
COc1cc(/C=C2\CCC/C(=C\c3cc(OC)c(OC)c(OC)c3)C2=O)cc(OC)c1OC  EC50 (Sterol carrier protein 2; ligand displacement; fluorescence): 12.1 µM
CNc1nc(C#Cc2ccc(Cl)s2)nc2c1ncn2[C@@H]1O[C@H](C(=O)OC)[C@@H](O)[C@H]1O  Ki (Sodium-dependent serotonin transporter (SLC6A4, Homo sapiens, UniProt P31645); ligand displacement; radioligand; cell membranes): > 10 µM
CC(CCc1ccc(O)cc1)NCCc1ccc(O)c(O)c1 (stereo not drawn)  EC50 (DRD1; cAMP; agonist; TR-FRET): 13 µM
